The results in this text go back to ChEMBL document CHEMBL4052674, “Discovery of novel quinazoline-2,4(1H,3H)-dione derivatives as potent PARP-2 selective inhibitors” (Bioorg Med Chem, 2017).

The species entered for the first assay is Homo sapiens. The assay can be described thus: Selectivity index, ratio of IC50 for recombinant human PARP-1 expressed in Escherichia coli BL21 (DE3) to IC50 for recombinant human PARP-2 expressed in Escherichia coli BL21 (DE3). In outline:
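Human recombinant PARP-1 and PARP-2, expressed from plasmid and purified, were tested for inhibition of enzyme activity by ELISA and by chemical quantitation of NAD⁺. IC50 for each isoform was averaged from two or three independent experiments. The selectivity value is the ratio of the PARP-1 IC50 to the PARP-2 IC50.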
In the case of `O=C(Nc1cc(Cn2c(=O)[nH]c(=O)c3ccccc32)cnc1F)[C@H]1CCN(Cc2ccncc2)C1`, the Ratio IC50 was 10.7.

For the compound `O=C(Nc1cc(Cn2c(=O)[nH]c(=O)c3ccccc32)cnc1F)[C@H]1CCN(Cc2ccccc2)C1`, the Ratio IC50 was determined as 2.5.

For `O=C(Nc1cc(Cn2c(=O)[nH]c(=O)c3ccccc32)cnc1F)[C@H]1CCN(c2ccccc2)C1`, the Ratio IC50 came out at 22.8.

Regarding `CC(C)(C)OC(=O)N1CC[C@H](C(=O)Nc2cc(Cn3c(=O)[nH]c(=O)c4ccccc43)ccc2Cl)C1`, the Ratio IC50 was determined as 0.7.

`O=C(Nc1cc(Cn2c(=O)[nH]c(=O)c3ccccc32)cnc1F)[C@H]1CCN(CCC2CC2)C1`: the Ratio IC50 turned out to be 1.8.

As for `O=C(Nc1cncc(Cn2c(=O)[nH]c(=O)c3ccccc32)c1)[C@H]1CCNC1`, the Ratio IC50 was determined as 0.04.

For the compound `O=C(Nc1cc(Cn2c(=O)[nH]c(=O)c3ccccc32)cnc1Cl)[C@H]1CCNC1`, the Ratio IC50 is 4.4.

With `O=C(Nc1cc(Cn2c(=O)[nH]c(=O)c3ccccc32)cnc1F)[C@H]1CCN(CC2CC2)C1`, the Ratio IC50 turned out to be 1.6.

Turning to `O=C(Nc1cc(Cn2c(=O)[nH]c(=O)c3ccccc32)cnc1F)[C@H]1CCNC1`, the Ratio IC50 was determined as 0.18.

For the compound `CC(C)(C)OC(=O)N1CC[C@H](C(=O)Nc2cc(Cn3c(=O)[nH]c(=O)c4ccccc43)cnc2Cl)C1`, the Ratio IC50 came to 19.

Consider `O=C(Nc1cc(Cn2c(=O)[nH]c(=O)c3ccccc32)cnc1F)[C@H]1CCN(CC(F)(F)F)C1`, for which the Ratio IC50 stood at 40.6.

Consider `CC(C)(C)OC(=O)N1CC[C@H](C(=O)Nc2cc(Cn3c(=O)[nH]c(=O)c4ccccc43)cnc2F)C1`, for which the Ratio IC50 stood at 4.6.

`O=C(Nc1cc(Cn2c(=O)[nH]c(=O)c3ccccc32)cnc1F)[C@H]1CCN(C(=O)C2CC2)C1`: the Ratio IC50 came out at 12.

In the case of `O=C(Nc1cc(Cn2c(=O)[nH]c(=O)c3ccccc32)cnc1F)[C@H]1CCN(CCC(F)(F)F)C1`, the Ratio IC50 was determined as 1.

In the case of `O=C(Nc1cc(Cn2c(=O)[nH]c(=O)c3ccccc32)cnc1F)[C@H]1CCN(C2CCC(F)(F)CC2)C1`, the Ratio IC50 was 6.8.

For the compound `CC(C)(C)OC(=O)N1CC[C@H](C(=O)Nc2cc(Cn3c(=O)[nH]c(=O)c4ccccc43)ccc2Br)C1`, the Ratio IC50 came out at 5.1.

For a further assay, the target named is Poly [ADP-ribose] polymerase 1 (Homo sapiens, UniProt P09874). In words: Inhibition of recombinant human PARP-1 expressed in Escherichia coli BL21 (DE3) using sheared DNA as substrate in presence of biotinylated NAD after 1 hr by ELISA. (In an ELISA, binding on a coated surface is turned into a signal by an enzyme label.)
Sequence of Poly [ADP-ribose] polymerase 1 (P09874 whole entry): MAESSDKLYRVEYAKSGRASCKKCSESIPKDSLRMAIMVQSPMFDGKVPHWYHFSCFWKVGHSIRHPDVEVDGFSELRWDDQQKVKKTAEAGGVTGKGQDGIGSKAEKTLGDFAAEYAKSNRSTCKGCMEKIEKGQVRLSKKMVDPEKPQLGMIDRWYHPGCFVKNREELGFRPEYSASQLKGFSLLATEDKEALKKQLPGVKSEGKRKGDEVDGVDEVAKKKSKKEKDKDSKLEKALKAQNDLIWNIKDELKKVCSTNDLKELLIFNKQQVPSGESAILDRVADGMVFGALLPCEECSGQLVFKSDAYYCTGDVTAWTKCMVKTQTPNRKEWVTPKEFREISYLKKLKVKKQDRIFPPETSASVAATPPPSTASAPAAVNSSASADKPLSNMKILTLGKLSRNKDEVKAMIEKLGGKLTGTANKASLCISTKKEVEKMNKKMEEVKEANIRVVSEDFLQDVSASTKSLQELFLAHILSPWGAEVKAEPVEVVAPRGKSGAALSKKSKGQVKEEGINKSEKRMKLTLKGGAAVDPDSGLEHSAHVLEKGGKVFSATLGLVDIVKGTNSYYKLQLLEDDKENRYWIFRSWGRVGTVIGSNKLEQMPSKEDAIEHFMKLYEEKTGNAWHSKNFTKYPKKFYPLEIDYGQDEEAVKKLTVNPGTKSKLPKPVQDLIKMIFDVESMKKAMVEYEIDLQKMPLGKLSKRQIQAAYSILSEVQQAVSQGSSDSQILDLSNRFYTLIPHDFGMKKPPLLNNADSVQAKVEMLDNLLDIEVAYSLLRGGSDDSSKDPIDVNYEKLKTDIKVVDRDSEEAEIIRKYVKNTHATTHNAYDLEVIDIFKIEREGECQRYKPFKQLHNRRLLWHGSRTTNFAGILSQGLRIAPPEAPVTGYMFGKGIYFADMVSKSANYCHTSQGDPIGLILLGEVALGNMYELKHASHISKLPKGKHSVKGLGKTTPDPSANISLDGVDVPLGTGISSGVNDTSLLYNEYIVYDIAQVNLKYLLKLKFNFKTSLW
For orientation: IC50 means the concentration that gives 50% inhibition. For the compound `O=C(Nc1cc(Cn2c(=O)[nH]c(=O)c3ccccc32)cnc1F)[C@H]1CCN(Cc2ccncc2)C1`, the IC50 was found to be 62 nM.

Take `O=C(Nc1cc(Cn2c(=O)[nH]c(=O)c3ccccc32)cnc1F)[C@H]1CCN(Cc2ccccc2)C1`: the IC50 worked out at 13.3 nM.

With `O=C(Nc1cc(Cn2c(=O)[nH]c(=O)c3ccccc32)cnc1Br)[C@H]1CCNC1`, the IC50 is greater than 100 nM.

On to `O=C(Nc1cc(Cn2c(=O)[nH]c(=O)c3ccccc32)cnc1F)[C@H]1CCN(c2ccccc2)C1`, for which the IC50 was determined as 92.6 nM.

Turning to `CC(C)(C)OC(=O)N1CC[C@H](C(=O)Nc2cc(Cn3c(=O)[nH]c(=O)c4ccccc43)ccc2Cl)C1`, the IC50 came out at 6.2 nM.

On to `O=C(Nc1cc(Cn2c(=O)[nH]c(=O)c3ccccc32)cnc1F)[C@H]1CCN(CCC2CC2)C1`, for which the IC50 amounted to 1.4 nM.

On to `O=C(Nc1cncc(Cn2c(=O)[nH]c(=O)c3ccccc32)c1)[C@H]1CCNC1`, for which the IC50 was found to be 9.9 nM.

With `CC(C)(C)OC(=O)N1CC[C@H](C(=O)Nc2cc(Cn3c(=O)[nH]c(=O)c4ccccc43)ccc2O)C1`, the IC50 was greater than 100 nM.

With `O=C(Nc1cc(Cn2c(=O)[nH]c(=O)c3ccccc32)ccc1Br)[C@H]1CCNC1`, the IC50 is greater than 100 nM.

With `O=C(Nc1cc(Cn2c(=O)[nH]c(=O)c3ccccc32)cnc1Cl)[C@H]1CCNC1`, the IC50 stood at 174 nM.

Regarding `O=C(Nc1cc(Cn2c(=O)[nH]c(=O)c3ccccc32)cnc1F)[C@H]1CCN(CC2CC2)C1`, the IC50 was 5.7 nM.

Turning to `O=C(Nc1cc(Cn2c(=O)[nH]c(=O)c3ccccc32)cnc1F)[C@H]1CCNC1`, the IC50 came to 13.7 nM.

Consider `CC(C)(C)OC(=O)N1CC[C@H](C(=O)Nc2cncc(Cn3c(=O)[nH]c(=O)c4ccccc43)c2)C1`, for which the IC50 was greater than 100 nM.

For the compound `CC(C)(C)OC(=O)N1CC[C@H](C(=O)Nc2cc(Cn3c(=O)[nH]c(=O)c4ccccc43)cnc2Cl)C1`, the IC50 is 232 nM.

Regarding `O=C(Nc1cc(Cn2c(=O)[nH]c(=O)c3ccccc32)ccc1Cl)[C@H]1CCNC1`, the IC50 was greater than 100 nM.

Turning to `O=C(Nc1cc(Cn2c(=O)[nH]c(=O)c3ccccc32)cnc1F)[C@H]1CCN(CC(F)(F)F)C1`, the IC50 was 467 nM.

Consider `CC(C)(C)OC(=O)N1CC[C@H](C(=O)Nc2cc(Cn3c(=O)[nH]c(=O)c4ccccc43)ccc2[N+](=O)[O-])C1`, for which the IC50 was greater than 100 nM.

As to `CC(C)(C)OC(=O)N1CC[C@H](C(=O)Nc2cc(Cn3c(=O)[nH]c(=O)c4ccccc43)cnc2F)C1`, the IC50 amounted to 39.8 nM.

With `O=C(Nc1cc(Cn2c(=O)[nH]c(=O)c3ccccc32)cnc1F)[C@H]1CCN(C(=O)C2CC2)C1`, the IC50 amounted to 54 nM.

With `O=C(Nc1cc(Cn2c(=O)[nH]c(=O)c3ccccc32)ccc1[N+](=O)[O-])[C@H]1CCNC1`, the IC50 was greater than 100 nM.

For the compound `O=C(Nc1cc(Cn2c(=O)[nH]c(=O)c3ccccc32)cnc1F)[C@H]1CCN(CCC(F)(F)F)C1`, the IC50 was 3.1 nM.

As to `O=C(Nc1cc(Cn2c(=O)[nH]c(=O)c3ccccc32)cnc1F)[C@H]1CCN(C2CCC(F)(F)CC2)C1`, the IC50 is 81 nM.

Turning to `CC(C)(C)OC(=O)N1CC[C@H](C(=O)Nc2cc(Cn3c(=O)[nH]c(=O)c4ccccc43)ccc2N)C1`, the IC50 is greater than 100 nM.

With `CC(C)(C)OC(=O)N1CC[C@H](C(=O)Nc2cc(Cn3c(=O)[nH]c(=O)c4ccccc43)ccc2Br)C1`, the IC50 turned out to be 346 nM.

Regarding `CC(C)(C)OC(=O)N1CC[C@H](C(=O)Nc2cc(Cn3c(=O)[nH]c(=O)c4ccccc43)cnc2Br)C1`, the IC50 is greater than 100 nM.

For another assay, the target named is Poly [ADP-ribose] polymerase 2 (Homo sapiens, UniProt Q9UGN5). In words: Inhibition of recombinant human PARP-2 expressed in Escherichia coli BL21 (DE3) using sheared DNA as substrate in presence of biotinylated NAD after 1 hr by ELISA.
Sequence of Poly [ADP-ribose] polymerase 2 (Q9UGN5 whole entry): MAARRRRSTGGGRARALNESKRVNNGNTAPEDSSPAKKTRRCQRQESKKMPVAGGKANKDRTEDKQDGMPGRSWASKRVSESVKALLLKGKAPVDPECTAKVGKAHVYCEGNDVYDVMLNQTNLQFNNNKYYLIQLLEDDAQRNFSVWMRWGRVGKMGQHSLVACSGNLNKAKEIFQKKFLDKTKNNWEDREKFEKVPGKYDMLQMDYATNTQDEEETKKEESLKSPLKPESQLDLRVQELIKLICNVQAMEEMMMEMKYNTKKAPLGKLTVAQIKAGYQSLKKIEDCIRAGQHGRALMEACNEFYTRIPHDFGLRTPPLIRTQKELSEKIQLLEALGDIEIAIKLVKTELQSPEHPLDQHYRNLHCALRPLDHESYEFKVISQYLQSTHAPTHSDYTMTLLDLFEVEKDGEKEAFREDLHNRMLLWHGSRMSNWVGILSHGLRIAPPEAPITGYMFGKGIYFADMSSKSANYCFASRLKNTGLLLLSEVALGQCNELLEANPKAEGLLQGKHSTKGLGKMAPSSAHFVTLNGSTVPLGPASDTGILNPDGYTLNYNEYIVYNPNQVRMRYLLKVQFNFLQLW
Turning to `O=C(Nc1cc(Cn2c(=O)[nH]c(=O)c3ccccc32)cnc1F)[C@H]1CCN(Cc2ccncc2)C1`, the IC50 amounted to 5.8 nM.

`O=C(Nc1cc(Cn2c(=O)[nH]c(=O)c3ccccc32)cnc1F)[C@H]1CCN(Cc2ccccc2)C1`: the IC50 was 5.4 nM.

As for `O=C(Nc1cc(Cn2c(=O)[nH]c(=O)c3ccccc32)cnc1Br)[C@H]1CCNC1`, the half-inhibitory concentration (IC50) was greater than 100 nM.

With `O=C(Nc1cc(Cn2c(=O)[nH]c(=O)c3ccccc32)cnc1F)[C@H]1CCN(c2ccccc2)C1`, the IC50 was determined as 4.1 nM.

`CC(C)(C)OC(=O)N1CC[C@H](C(=O)Nc2cc(Cn3c(=O)[nH]c(=O)c4ccccc43)ccc2Cl)C1`: the IC50 is 9.1 nM.

Regarding `O=C(Nc1cc(Cn2c(=O)[nH]c(=O)c3ccccc32)cnc1F)[C@H]1CCN(CCC2CC2)C1`, the IC50 was found to be 1 nM.

On to `O=C(Nc1cncc(Cn2c(=O)[nH]c(=O)c3ccccc32)c1)[C@H]1CCNC1`, for which the IC50 is 220 nM.

Consider `CC(C)(C)OC(=O)N1CC[C@H](C(=O)Nc2cc(Cn3c(=O)[nH]c(=O)c4ccccc43)ccc2O)C1`, for which the IC50 was greater than 100 nM.

As for `O=C(Nc1cc(Cn2c(=O)[nH]c(=O)c3ccccc32)ccc1Br)[C@H]1CCNC1`, the IC50 is greater than 100 nM.

In the case of `O=C(Nc1cc(Cn2c(=O)[nH]c(=O)c3ccccc32)cnc1Cl)[C@H]1CCNC1`, the IC50 was found to be 40 nM.

With `O=C(Nc1cc(Cn2c(=O)[nH]c(=O)c3ccccc32)cnc1F)[C@H]1CCN(CC2CC2)C1`, the IC50 is 3.6 nM.

In the case of `O=C(Nc1cc(Cn2c(=O)[nH]c(=O)c3ccccc32)cnc1F)[C@H]1CCNC1`, the IC50 came out at 80 nM.

Regarding `CC(C)(C)OC(=O)N1CC[C@H](C(=O)Nc2cncc(Cn3c(=O)[nH]c(=O)c4ccccc43)c2)C1`, the IC50 was greater than 100 nM.

Consider `CC(C)(C)OC(=O)N1CC[C@H](C(=O)Nc2cc(Cn3c(=O)[nH]c(=O)c4ccccc43)cnc2Cl)C1`, for which the IC50 was determined as 12.2 nM.

As to `O=C(Nc1cc(Cn2c(=O)[nH]c(=O)c3ccccc32)ccc1Cl)[C@H]1CCNC1`, the IC50 is greater than 100 nM.

For the compound `O=C(Nc1cc(Cn2c(=O)[nH]c(=O)c3ccccc32)cnc1F)[C@H]1CCN(CC(F)(F)F)C1`, the IC50 was determined as 11.5 nM.

As to `CC(C)(C)OC(=O)N1CC[C@H](C(=O)Nc2cc(Cn3c(=O)[nH]c(=O)c4ccccc43)ccc2[N+](=O)[O-])C1`, the IC50 was greater than 100 nM.

For the compound `CC(C)(C)OC(=O)N1CC[C@H](C(=O)Nc2cc(Cn3c(=O)[nH]c(=O)c4ccccc43)cnc2F)C1`, the IC50 was 8.6 nM.

In the case of `O=C(Nc1cc(Cn2c(=O)[nH]c(=O)c3ccccc32)cnc1F)[C@H]1CCN(C(=O)C2CC2)C1`, the IC50 amounted to 4.5 nM.

Regarding `O=C(Nc1cc(Cn2c(=O)[nH]c(=O)c3ccccc32)ccc1[N+](=O)[O-])[C@H]1CCNC1`, the IC50 is greater than 100 nM.

Take `O=C(Nc1cc(Cn2c(=O)[nH]c(=O)c3ccccc32)cnc1F)[C@H]1CCN(CCC(F)(F)F)C1`: the IC50 amounted to 2.9 nM.

Turning to `O=C(Nc1cc(Cn2c(=O)[nH]c(=O)c3ccccc32)cnc1F)[C@H]1CCN(C2CCC(F)(F)CC2)C1`, the IC50 was 11.9 nM.

In the case of `CC(C)(C)OC(=O)N1CC[C@H](C(=O)Nc2cc(Cn3c(=O)[nH]c(=O)c4ccccc43)ccc2N)C1`, the IC50 is greater than 100 nM.

Regarding `CC(C)(C)OC(=O)N1CC[C@H](C(=O)Nc2cc(Cn3c(=O)[nH]c(=O)c4ccccc43)ccc2Br)C1`, the IC50 was determined as 68 nM.

`CC(C)(C)OC(=O)N1CC[C@H](C(=O)Nc2cc(Cn3c(=O)[nH]c(=O)c4ccccc43)cnc2Br)C1`: the IC50 was greater than 100 nM.
